Consider two compounds from ChEMBL document CHEMBL4190337, “Design, Synthesis, and Antibacterial Activity of a Multivalent Polycationic Calix[4]arene-NO Photodonor Conjugate” (ACS Med Chem Lett, 2017).

Data set [1] in a line: Drug metabolism in MeOH/PBS solution assessed as […] release at 170 uM irradiated with 60 mW laser light by amperometric detection assay. It counts as functional. The method in brief: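 NO release followed during continuous visible-light irradiation at λexc 405 nm of optically matched solutions in MeOH/PBS (20/80), with the model donor at 170 µM; release profile recorded over irradiation time.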

Data set [2] concerns Staphylococcus aureus. Kind of data set: Bactericidal activity against Staphylococcus aureus ATCC 6538 assessed as reduction in bacterial count at 0.25 mM irradiated with 450 mW xenon light after 20 mins by time kill assay relative to control. Details: scale not given: the % may be the effect or the level left. It counts as functional. The gist of the method: (§1)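 Time-kill assay with the agent at 0.25 mM final in 5% EtOH/PBS, made from a 0.5 mM solution in 10% EtOH/PBS. Samples ran in duplicate, kept in the dark or illuminated, alongside PBS and 5% EtOH/PBS vehicle controls. Viable bacteria were counted as CFU/mL at set times and expressed as % and log reduction.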

Data set [3] relates to Staphylococcus aureus. The experiment in a line: Bactericidal activity against Staphylococcus aureus ATCC 6538 assessed as log reduction in colony forming units at 0.25 mM irradiated with 450 mW xenon light after 20 mins by time kill assay. It counts as functional. The gist of the method:
as §1

The subject of data set [4] is Escherichia coli. The experiment in a line: Bactericidal activity against Escherichia coli ATCC 10536 assessed as reduction in colony forming units at 0.25 mM irradiated with 450 mW xenon light after 30 mins by time kill assay. The format is functional. Further details: scale not given: the % may be the effect or the level left. The gist of the method:
as §1

Data set [5] relates to Staphylococcus aureus. Kind of data set: Bactericidal activity against Staphylococcus aureus ATCC 6538 assessed as log reduction in colony forming units at 0.25 mM after 30 mins under dark condition by time kill assay. The format is functional. The gist of the method: as §1
Data set [6] has as its system Escherichia coli. Kind of data set: Bactericidal activity against Escherichia coli ATCC 10536 assessed as log reduction in colony forming units at 0.25 mM irradiated with 450 mW xenon light after 30 mins by time kill assay. It counts as functional. The method in brief: as §1
Data set [7] deals with Staphylococcus aureus. The experiment in a line: Bactericidal activity against Staphylococcus aureus ATCC 6538 assessed as reduction in bacterial count at 0.25 mM irradiated with 450 mW xenon light up to 30 mins by time kill assay. It counts as functional, organism-based. The method in brief:
as §1

Data set [8] can be described thus: Drug metabolism in MeOH/PBS solution assessed as […] release at 40 uM irradiated with 60 mW laser light by amperometric detection assay. It counts as functional. The gist of the method: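 NO release was profiled in MeOH/PBS (20/80) at 40 µM under visible light irradiation (λexc = 405 nm), using an optically matched solution of a model NO photodonor for comparison.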

Data set [9] has as its system Staphylococcus aureus. The experiment in a line: Bactericidal activity against Staphylococcus aureus ATCC 6538 assessed as reduction in bacterial count at 0.25 mM after 30 mins under dark condition by time kill assay relative to control. It counts as functional. Further details: scale not given: the % may be the effect or the level left. The method in brief: as §1

Data set [10] relates to Staphylococcus aureus. Kind of data set: Bactericidal activity against Staphylococcus aureus ATCC 6538 assessed as log reduction in colony forming units at 0.25 mM irradiated with 450 mW xenon light after 10 mins by time kill assay. It counts as functional. The gist of the method: as §1
A short description of data set [11]: Drug metabolism in MeOH/PBS solution assessed as […] release by measuring shift in maximum absorption wavelength at 40 uM irradiated with 60 mW laser light by UV-vis absorption spectra analysis. The format is functional.
The test system of data set [12] is Escherichia coli. The experiment in a line: Bactericidal activity against Escherichia coli ATCC 10536 assessed as reduction in bacterial count at 0.25 mM after 30 mins under dark condition by time kill assay. It counts as functional, organism-based. The gist of the method: as §1
For data set [13], the system named is Staphylococcus aureus. The experiment in a line: Bactericidal activity against Staphylococcus aureus ATCC 6538 assessed as reduction in bacterial count at 0.25 mM irradiated with 450 mW xenon light after 10 mins by time kill assay relative to control. It counts as functional. Further details: scale not given: the % may be the effect or the level left. The gist of the method:
as §1

Data set [14] in a line: Cytotoxicity against human skin fibroblasts at 0.25 mM irradiated with 450 mW xenon light measured after 30 mins. Particulars: 0.5 h, 250 µM.

Calls of active or inactive are those of the source. No cut-off for these calls is given here.

On to `NCCCNc1ccc([N+](=O)[O-])c(C(F)(F)F)c1`, for which the Drug metabolism entry in [1] was “Metabolite detected”.

Consider `C[N+](C)(CCO)CCCOc1c2cc(CNc3ccc([N+](=O)[O-])c(C(F)(F)F)c3)cc1Cc1cc(CNc3ccc([N+](=O)[O-])c(C(F)(F)F)c3)cc(c1O)Cc1cc(CNc3ccc([N+](=O)[O-])c(C(F)(F)F)c3)cc(c1OCCC[N+](C)(C)CCO)Cc1cc(CNc3ccc([N+](=O)[O-])c(C(F)(F)F)c3)cc(c1O)C2.[Br-].[Br-]`, for which the Activity is greater than 99.95% in data set [2]; greater than 3.31 log10CFU/ml in data set [3]; 93.5% in [4]; 1.96 log10CFU/ml in data set [5]; 1.2 log10CFU/ml in data set [6]; 98.9% in [9]. Further, the Activity is listed as 2.1 log10CFU/ml in data set [10], 99.2% in [13] and less than 15% in data set [14]. The outcome in data set [7] was Active. Further, the Drug metabolism entry in [8] and in data set [11] was “Metabolite detected” each time. The outcome in [12] was inactive.
